From article PMC4462344 (Cancer Science, 2014)
“And” between values parts separate entries of the source, which are not always exact repeats. Identical values can stand only once. Marks after values point to notes of the source that are not given here.

What was measured:
Assay type in all cases: in vivo, Japanese CRPC patients
corticosterone = assay: Pharmacodynamics: serum corticosterone concentration
Method in brief: (§1)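 Serum corticosterone, 11-deoxycorticosterone, testosterone and DHEA-S were measured at baseline and on days 2 and 8 of cycle 1. Abiraterone acetate was given orally once daily after an overnight fast, with no food for ≥1 h after dosing. It was given alone days 1–7, then with prednisone 5 mg twice daily. Results are summarised as change from baseline.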

11-deoxycorticosterone = assay: Pharmacodynamics: serum 11-deoxycorticosterone concentration
Method in brief: as §1

testosterone = assay: Pharmacodynamics: serum testosterone concentration
Method in brief: as §1

[1] = Plasma abiraterone acetate and abiraterone pharmacokinetics
Method in brief: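 Venous blood was drawn at predose and 0.5–12 h after dosing on cycle 1 days 1, 7 and 15 (monotherapy days 1–7; prednisone 5 mg twice daily from day 8), plus 24-h and trough samples. Samples were taken on NaF, spun at 1300 g and 4°C for 10 min, and stored at −20°C. Assay was validated LC/MS/MS (LLOQ 0.220 ng/mL). Cmax, tmax and AUC24 came from non-compartmental analysis.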

[2] = system: dehydroepiandrosterone sulfate (DHEA-S); assay: Pharmacodynamics: serum DHEA-S concentration
Method in brief: as §1

[3] = system: castration-resistant prostate cancer; assay: Efficacy: objective tumor response by RECIST
Method in brief: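 Patients with measurable lesions were assessed for objective tumour response by RECIST. Dosing was once-daily oral abiraterone acetate (250, 500 or 1000 mg, the 1000 mg given 1 h premeal or 2 h postmeal) in 28-day cycles, with prednisone 5 mg twice daily added from cycle 1 day 8 onward.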

[4] = system: prostate-specific antigen (PSA); assay: Efficacy: PSA response; details: for patients who achieved ≥50% PSA decline from baseline at one or more evaluation time points: entire treatment period; for mean percentage change from baseline in PSA levels: week 12
Method in brief: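 Oral abiraterone acetate given once daily in 28-day cycles to chemotherapy-naïve patients on continued LHRH agonist or post-orchiectomy: monotherapy days 1–7 of cycle 1, then with prednisone 5 mg twice daily. PSA measured at screening and day 1 of each cycle. Response was a ≥50% fall from baseline confirmed to persist ≥4 weeks, per PCWG2.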

[5] = Cycle 1 Day 2, 1000 (+2 h) mg (n = 6)
[6] = Cycle 1 Day 2, 1000 (−1 h) mg (n = 6)
[7] = Cycle 1 Day 8, 1000 (+2 h) mg (n = 6)
[8] = Cycle 1 Day 8, 1000 (−1 h) mg (n = 6)

CC(=O)O[C@H]1CC[C@@]2(C)C(=CC[C@@H]3[C@@H]2CC[C@]2(C)C(c4cccnc4)=CC[C@@H]32)C1 [Abiraterone acetate]
Corticosterone, mean (SD) change from baseline (corticosterone; Cycle 1 Day 2, 250 mg (n = 9)): 1097.1 (687.41) ng/dL
Corticosterone, mean (SD) change from baseline (corticosterone; Cycle 1 Day 2, 500 mg (n = 6)): 2914.8 (1543.83) ng/dL
Corticosterone, mean (SD) change from baseline (corticosterone; [5]): 4227.3 (2814.68) ng/dL
Corticosterone, mean (SD) change from baseline (corticosterone; [6]): 1957.2 (1008.74) ng/dL
Corticosterone, mean (SD) change from baseline (corticosterone; Cycle 1 Day 8, 250 mg (n = 9)): 2015.2 (769.39) ng/dL
Corticosterone, mean (SD) change from baseline (corticosterone; Cycle 1 Day 8, 500 mg (n = 6)): 4086.5 (2478.82) ng/dL
Corticosterone, mean (SD) change from baseline (corticosterone; [7]): 6426.2 (2212.64) ng/dL
Corticosterone, mean (SD) change from baseline (corticosterone; [8]): 5147.8 (1642.75) ng/dL
11-deoxycorticosterone, mean (SD) change from baseline (11-deoxycorticosterone; Cycle 1 Day 2, 250 mg (n = 8)): 22.9 (10.13) ^† ng/dL
11-deoxycorticosterone, mean (SD) change from baseline (11-deoxycorticosterone; Cycle 1 Day 2, 500 mg (n = 6)): 40.3 (16.79) ng/dL
11-deoxycorticosterone, mean (SD) change from baseline (11-deoxycorticosterone; [5]): 45.7 (61.09) ng/dL
11-deoxycorticosterone, mean (SD) change from baseline (11-deoxycorticosterone; [6]): 36.3 (17.22) ng/dL
11-deoxycorticosterone, mean (SD) change from baseline (11-deoxycorticosterone; Cycle 1 Day 8, 250 mg (n = 8)): 45.9 (13.35) ^† ng/dL
11-deoxycorticosterone, mean (SD) change from baseline (11-deoxycorticosterone; Cycle 1 Day 8, 500 mg (n = 6)): 78.8 (36.41) ng/dL
11-deoxycorticosterone, mean (SD) change from baseline (11-deoxycorticosterone; [7]): 112.3 (65.15) ng/dL
11-deoxycorticosterone, mean (SD) change from baseline (11-deoxycorticosterone; [8]): 79.2 (51.53) ng/dL
Testosterone, mean (SD) change from baseline (testosterone; Cycle 1 Day 2, 250 mg (n = 9)): −3.6 (3.64) ng/dL
Testosterone, mean (SD) change from baseline (testosterone; Cycle 1 Day 2, 500 mg (n = 6)): −4.8 (3.06) ng/dL
Testosterone, mean (SD) change from baseline (testosterone; [5]): −7.5 (1.87) ng/dL
Testosterone, mean (SD) change from baseline (testosterone; [6]): −8.0 (3.22) ng/dL
Testosterone, mean (SD) change from baseline (testosterone; Cycle 1 Day 8, 250 mg (n = 9)): −6.2 (4.06) ng/dL
Testosterone, mean (SD) change from baseline (testosterone; Cycle 1 Day 8, 500 mg (n = 6)): −8.2 (3.82) ng/dL
Testosterone, mean (SD) change from baseline (testosterone; [7]): −9.2 (2.32) ng/dL
Testosterone, mean (SD) change from baseline (testosterone; [8]): −10.8 (6.21) ng/dL
mean change from baseline in testosterone levels, range over cohorts (testosterone; day 8 in cycle 1, 250-1000 mg): -10.8 to -6.2 ng/dL
plasma AA concentrations ([1]; most plasma concentrations, all cohorts, LLOQ 0.220 ng/mL): below the quantification limit
DHEA-S, mean (SD) change from baseline ([2]; Cycle 1 Day 2, 250 mg (n = 9)): −19.1 (13.49) ug/dL
DHEA-S, mean (SD) change from baseline ([2]; Cycle 1 Day 2, 500 mg (n = 6)): −28.3 (24.32) ug/dL
DHEA-S, mean (SD) change from baseline [2, 5]: −53.3 (34.14) ug/dL
DHEA-S, mean (SD) change from baseline [2, 6]: −59.7 (49.87) ug/dL
DHEA-S, mean (SD) change from baseline ([2]; Cycle 1 Day 8, 250 mg (n = 9)): −35.7 (25.51) ug/dL
DHEA-S, mean (SD) change from baseline ([2]; Cycle 1 Day 8, 500 mg (n = 6)): −38.5 (37.31) ug/dL
DHEA-S, mean (SD) change from baseline [2, 7]: −76.8 (54.02) ug/dL
DHEA-S, mean (SD) change from baseline [2, 8]: −95.3 (77.99) ug/dL
patients in whom the disease had progressed (RECIST) ([3]; 250 mg): 1 patients
patients with stable disease (RECIST) ([3]; 250 mg): 1 patients
patients with partial response (RECIST) ([3]; 500 mg): 1 patients
patients with stable disease (RECIST) ([3]; 500 mg): 2 patients
patients in whom the disease had progressed (RECIST) ([3]; 1000 (+2 h) mg): 1 patients
patients with partial response (RECIST) ([3]; 1000 (−1 h) mg): 1 patients
patients with stable disease (RECIST) ([3]; 1000 (−1 h) mg): 2 patients
patients in whom the disease had progressed (RECIST) ([3]; all cohorts): 2 patients
patients with partial response (RECIST) ([3]; all cohorts): 2 patients
patients with stable disease (RECIST) ([3]; all cohorts): 5 patients
PSA response rate ([4]; 250 mg cohort): 67%
PSA response rate ([4]; 500 mg cohort, listed as AA): 50%
PSA response rate ([4]; 1000 (+2 h) mg cohort, listed as AA): 83% and 83.3%
PSA response rate ([4]; 1000 (−1 h) mg cohort, listed as AA): 67% and 66.7%
patients with ≥50% PSA decline confirmed to be maintained for at least 4 weeks ([4]; all cohorts): 18/27
overall PSA response rate ([4]; all cohorts (N = 27), ≥50% decline maintained ≥4 weeks): 67%
patients from each dose-group with ≥50% PSA reduction ([4]; each dose-group): At least 3 patients
patients who achieved ≥50% PSA decline from baseline at one or more evaluation time points ([4]; 250 mg): 7 patients
patients who achieved ≥50% PSA decline from baseline at one or more evaluation time points ([4]; 500 mg): 3 patients
patients who achieved ≥50% PSA decline from baseline at one or more evaluation time points ([4]; 1000 (+2 h) mg): 5 patients
patients who achieved ≥50% PSA decline from baseline at one or more evaluation time points ([4]; 1000 (−1 h) mg): 5 patients
patients who achieved ≥50% PSA decline from baseline at one or more evaluation time points ([4]; all cohorts): 20/27
mean percentage change from baseline in PSA levels ([4]; 250 mg): −51.2%
mean percentage change from baseline in PSA levels ([4]; 500 mg): −29.1%
mean percentage change from baseline in PSA levels ([4]; 1000 mg (+2 h)): −37.6%
mean percentage change from baseline in PSA levels ([4]; 1000 mg (−1 h)): −60.4%

C[C@]12CC[C@H](O)CC1=CC[C@@H]1[C@@H]2CC[C@]2(C)C(c3cccnc3)=CC[C@@H]12 [abiraterone]
mean Cmax and AUC24 of abiraterone, 2 h postmeal versus 1 h premeal ([1]; 1000 mg cohort, overall): 3.1–6.0 times
abiraterone Cmax and AUC24, 2 h postmeal versus 1 h premeal ([1]; AA 1000 mg multiple doses): approximately threefold to sixfold
accumulation index for AUC24 of abiraterone ([1]; irrespective of dose): 1.40–1.69
accumulation index for Cmax of abiraterone ([1]; irrespective of dose): 1.31–1.74
time at which steady state of plasma abiraterone was reached ([1]; regardless of dose): ≤ 7 days
